Measured values: ChEMBL document CHEMBL2086367, “Novel oxysterols activate the Hedgehog pathway and induce osteogenesis” (Bioorg Med Chem Lett, 2012)
Activity calls are given as the source filed them. The rule behind the calls is not given here.

Assays:
[1] = target: Sonic hedgehog protein (Mus musculus, UniProt Q62226); experiment: Activation of SHh in mouse Light2 cells assessed as induction of Gli-mediated luciferase activity after 24 hrs by reporter gene assay; assay type: cell-based
Outline: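 SHHLight2 cells (8×Gli response elements driving firefly luciferase; constitutive Renilla) seeded at 10,000 cells/well in DMEM/10% FCS. After 24 h, compound added in DMEM/0.5% FCS, triplicate wells. Firefly and Renilla luciferase read 24 h later; firefly divided by Renilla per well, expressed relative to DMSO-treated cells.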

[2] = Metabolic stability in human liver microsomes assessed as compound remaining after 1 hr; assay type: ADME, Microsome; settings: read-out: Stability
[3] = Half life in human liver microsomes incubated up to 120 mins at pH 7.4; assay type: ADME, Microsome
[4] = Half life in human liver microsomes incubated up to 60 mins; assay type: ADME, Microsome
Outline: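 Pooled human liver microsomes with NADPH; sampling at 0, 15, 30, 45 and 60 min to derive intrinsic clearance half-life.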

[5] = test system: C3H 10T1/2; experiment: Osteogenetic activity in mouse C3H10T1/2 cells assessed as increase in osteocalcin expression at 3.3 uM after 10 days by RT-PCR analysis relative to control; assay type: functional
[6] = test system: Rattus norvegicus; experiment: Osteogenetic activity in Sprague-Dawley rat assessed as increase in mechanical stability of the vertebral segments at 4 mg/kg measured after 8 weeks by manual palpation; assay type: functional, organism-based; design: dose 4 mg/kg
Outline: (§1)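 Sprague Dawley rats; compound in DMSO at 50 mg/mL, 40 µL loaded onto collagen sponge, held 1–2 h at room temperature, implanted bilaterally between L4 and L5 after decorticating transverse processes; 4 mg/kg. After 8 weeks, segment stability scored by manual palpation (n = 10/group, Kruskal-Wallis); formalin-fixed tissue scanned by microCT at 18 µm resolution for callus bone volume.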

[7] = test system: Rattus norvegicus; experiment: Osteogenetic activity in Sprague-Dawley rat assessed as increase in bone volume in callus at 4 mg/kg measured after 8 weeks by MicroCT analysis; assay type: functional, organism-based; design: dose 4 mg/kg; outline: as §1

Chain of Sonic hedgehog protein (Q62226 25-198 limits assumed): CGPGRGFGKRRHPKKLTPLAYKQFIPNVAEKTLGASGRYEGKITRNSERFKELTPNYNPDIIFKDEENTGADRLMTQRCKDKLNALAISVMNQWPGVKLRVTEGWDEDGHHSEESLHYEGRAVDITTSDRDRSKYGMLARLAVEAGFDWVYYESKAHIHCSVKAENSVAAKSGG

| SMILES | EC50 [1] | remaining at 1 h [2] | fold change (FC) [5] | other results |
| --- | --- | --- | --- | --- |
| CCCCCC[C@@](O)(c1ccccc1)[C@H]1CC[C@H]2[C@@H]3C[C@H](O)[C@H]4C[C@@H](O)CC[C@]4(C)[C@H]3CC[C@@]21C | > 10000 nM | 69% | – | – |
| [2H][C@@H](CC(C)C)[C@H]([2H])[C@](C)(O)[C@H]1CC[C@H]2[C@@H]3C[C@H](O)[C@H]4C[C@@H](O)CC[C@]4(C)[C@H]3CC[C@]12C | 1000 nM | – | – | half-life [3]: > 120 min |
| CCCCCC[C@@](O)(CC)[C@H]1CC[C@H]2[C@@H]3C[C@H](O)[C@H]4C[C@@H](O)CC[C@]4(C)[C@H]3CC[C@]12C | 2900 nM | 9% | – | – |
| [2H][C@H](CC(C)C)[C@@H]([2H])[C@](C)(O)[C@H]1CC[C@H]2[C@@H]3C[C@H](O)[C@H]4C[C@@H](O)CC[C@]4(C)[C@H]3CC[C@]12C | 1100 nM | – | – | half-life [4]: 5 min |
| C[C@]12CC[C@H](O)C[C@@H]1[C@@H](O)C[C@@H]1[C@@H]2CC[C@@]2(C)[C@H]1CC[C@@H]2[C@@](C)(O)CCCc1ccccc1 | 2500 nM | 1% | 2 | – |
| C[C@]12CC[C@H](O)C[C@@H]1[C@@H](O)C[C@@H]1[C@@H]2CC[C@@]2(C)[C@H]1CC[C@@H]2[C@@](C)(O)CCCc1cccnc1 | 1200 nM | – | – | – |
| COCCCC[C@](C)(O)[C@H]1CC[C@H]2[C@@H]3C[C@H](O)[C@H]4C[C@@H](O)CC[C@]4(C)[C@H]3CC[C@@]21C | 3100 nM | 35% | 3 | – |
| C[C@]12CC[C@H](O)C[C@@H]1[C@@H](O)C[C@@H]1[C@@H]2CC[C@@]2(C)[C@H]1CC[C@@H]2[C@@](C)(O)CCCc1ccncc1 | > 5000 nM | – | 2 | – |
| CCCCCCC[C@](C)(O)[C@H]1CC[C@H]2[C@@H]3C[C@H](O)[C@H]4C[C@@H](O)CC[C@]4(C)[C@H]3CC[C@@]21C | 500 nM | – | 17 | – |
| CCCCCC[C@](C)(O)[C@H]1CC[C@H]2[C@@H]3C[C@H](O)[C@H]4C[C@@H](O)CC[C@]4(C)[C@H]3CC[C@@]21C | 400 nM | 2% | 36 | Activity [6]: inactive; Activity [7]: Active |
| [2H]C([2H])(CC(C)C)C([2H])([2H])[C@](C)(O)[C@H]1CC[C@H]2[C@@H]3C[C@H](O)[C@H]4C[C@@H](O)CC[C@]4(C)[C@H]3CC[C@@]21C | 800 nM | 100% | 17 | half-life [3]: > 120 min |
| CC(C)CCC[C@](C)(O)[C@H]1CC[C@H]2[C@@H]3C[C@H](O)[C@H]4C[C@@H](O)CC[C@]4(C)[C@H]3CC[C@@]21C | 800 nM | 3% | 15 | Activity [6]: inactive; Activity ([6]; tested as the 2H-labelled form): inactive; half-life [4]: 4 min; Activity [7]: Active; Activity ([7]; tested as the 2H-labelled form): Active |
| CCCCC[C@](C)(O)[C@H]1CC[C@H]2[C@@H]3C[C@H](O)[C@H]4C[C@@H](O)CC[C@]4(C)[C@H]3CC[C@@]21C | 6600 nM | – | 4 | – |
| CC(C)CCC[C@@](C)(O)[C@H]1CC[C@H]2[C@@H]3C[C@H](O)[C@H]4C[C@@H](O)CC[C@]4(C)[C@H]3CC[C@@]21C | > 10000 nM | – | – | – |
| [2H]C([2H])(CCCC)C([2H])([2H])[C@](C)(O)[C@H]1CC[C@H]2[C@@H]3C[C@H](O)[C@H]4C[C@@H](O)CC[C@]4(C)[C@H]3CC[C@@]21C | 300 nM | 100% | 35 | – |
